Measured values: ChEMBL document CHEMBL4680177, “Novel distamycin analogues that block the cell cycle of African trypanosomes with high selectivity and potency” (Eur J Med Chem, 2020)
The source made the active and inactive calls. No cut-off for these calls is given here.

Experiments:
J774 [1] = assay: Cytotoxicity against mouse J774 cells assessed as reduction in cell viability >120 uM after 24 hrs by WST-1 assay; type: cell-based; details: j774, 24 h
Summary of the method: (§1)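 J774 murine macrophages in DMEM with 10% FBS, 37 °C, 5% CO2. Exposed 24 h to a 6-point compound series, in triplicate, up to 120 µM with DMSO 1% v/v. Viability read with WST-1 reagent relative to DMSO control and EC50 taken from nonlinear fit. The selectivity index is the macrophage EC50 divided by the trypanosome EC50.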

[2] = tested on: Trypanosoma brucei brucei; assay: Antitrypanosomal activity against bloodstream form Trypanosoma brucei brucei 427 […] assessed as cell viability at 5 uM after 24 hrs by propidium iodide staining based flow cytometric analysis relative to control; type: functional
Summary of the method: (§2)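 Bloodstream T. b. brucei 427 expressing hGrx1-roGFP2 (line 449_Grx-roGFP2), grown in HMI-9 with 10% FBS, 37 °C, 5% CO2. Biosensor induced with oxytetracycline (1 µg/mL final). Exponential-phase cells seeded at 5×10^5/mL and exposed 24 h to a single 5 µM screen, or to 0.0001–120 µM for EC50. DMSO ≤1% v/v. Viability read by PI exclusion on flow cytometry, expressed relative to DMSO control. EC50 from nonlinear fit; ≥3 replicates, S.D.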

[3] = tested on: Trypanosoma brucei brucei; assay: Antitrypanosomal activity against bloodstream form Trypanosoma brucei brucei 427 […] assessed as cell viability upto 60 uM after 48 hrs by propidium iodide staining based flow cytometric analysis; type: functional, organism-based; details: dose microM <=60, time 48.0 hrs
Summary of the method: (§3)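 Viability of bloodstream T. b. brucei 427 redox-reporter line under lower-density conditions: 1.2×10^4 parasites/mL seeded, 48 h exposure, compound tested up to 60 µM. Nifurtimox included as positive control. Viability read by PI exclusion on flow cytometry.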

J774 [4] = assay: Cytotoxicity against mouse J774 cells assessed as reduction in cell viability at 120 uM after 24 hrs by WST-1 assay; type: cell-based; details: j774, 24 h; summary of the method: as §1
[5] = tested on: Trypanosoma brucei brucei; assay: Antitrypanosomal activity against bloodstream form Trypanosoma brucei brucei 427 […] assessed as cell viability after 48 hrs by propidium iodide staining based flow cytometric analysis; type: functional, organism-based; details: Trypanosoma brucei, 427, 48 h; summary of the method: as §3
[6] = Selectivity index, ratio of EC50 for cytotoxicity against mouse J774 cells to EC50 for antitrypanosomal activity against bloodstream form Trypanosoma brucei brucei 427; type: toxicity, cell-based; details: read-out: Ratio EC50; summary of the method: as §1
[7] = Selectivity ratio of EC50 for antitrypanosomal activity against bloodstream form Trypanosoma brucei brucei 427 assessed as cell viability after 24 hrs to antitrypanosomal activity against bloodstream form Trypanosoma brucei brucei 427 assessed as cell viability after 48 hrs; type: functional
[8] = tested on: Trypanosoma brucei brucei; assay: Antitrypanosomal activity against bloodstream form Trypanosoma brucei brucei 427 […] assessed as cell viability after 24 hrs by propidium iodide staining based flow cytometric analysis; type: functional, organism-based; details: Trypanosoma brucei, 427, 24 h; summary of the method: as §2
J774 [9] = assay: Cytotoxicity against mouse J774 cells assessed as reduction in cell viability after 24 hrs by WST-1 assay; type: cell-based; details: J774, 24 h; summary of the method: as §1
[10] = tested on: Trypanosoma brucei brucei; assay: Antitrypanosomal activity against Trypanosoma brucei brucei AnTaT 1.1 infected in Balb/cJ mouse assessed as reduction in parasitemia at 2.09 to 8.36 mg/kg, ip administered for 7 days and measured up to 17 days; type: functional, organism-based; details: dose 2.09-8.36 mg/kg, time 7.0 day
Summary of the method: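 Female BalB/cJ mice, 6-8 weeks, ~20 g, infected ip with 10^4 bloodstream T. b. brucei AnTaT 1.1. From day 4 post-infection, groups of 6 dosed ip in 300 µL PBS: daily for 7 days at 2.09 or 8.36 mg/Kg, or one 40 mg/Kg dose; vehicle DMSO 3.3 mg/Kg/day for 7 days. Parasitemia from submandibular blood counted by light microscopy in a Neubauer chamber. Detection limit ≥2.5×10^4 parasites/mL. Kruskal-Wallis test versus vehicle.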

[11] = tested on: Trypanosoma brucei brucei; assay: Induction of cell cycle arrest in bloodstream form Trypanosoma brucei brucei 427 assessed as accumulation at single kinetoplast and septum like or partitioned nucleus cells at 7 nM after 24 hrs by DAPI. staining based epifluorescence microscopic analysis relative to control; type: functional
Summary of the method: (§4)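 Parasites at 5×10^5/mL treated 24 h with DMSO 1%, DAC 41 nM, or compound at 12 or 7 nM. Cells fixed in 4% paraformaldehyde for 18 min at room temperature and smeared on slides. Mounted in DAPI medium and scored by epifluorescence microscopy (60X/100X) for kinetoplast/nucleus configuration. At least 50 cells per sample.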

DNA [12] = assay: Competitive binding affinity to Escherichia coli XL-1 pUC18 plasmid DNA at 20 uM after 120 mins by DAPI staining based spectrofluorimetric method relative to control; type: nucleic-acid assay
Summary of the method: (§5)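 pUC18 or pUC18 carrying a T. brucei minicircle, 5 nM in PBS pH 7.4, incubated 30 or 120 min with 20 µM compound or DMSO 1% v/v. DAPI then added to 500 nM final and emission recorded by spectrofluorimetry (ex 358 nm, em 368–600 nm). Fluorescence normalized to the DNA+DMSO+DAPI control set at 100%. Mean ± S.D., n=3.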

[13] = tested on: Trypanosoma brucei brucei; assay: (§6) Antitrypanosomal activity against bloodstream form Trypanosoma brucei brucei 427 […] assessed as cell viability at 1000 nM preincubated in heat-inactivated serum for 45 mins followed by culture addition and measured after 24 hrs by propidium iodide staining based flow cytometric analysis (reference value: 98.5 +/- 1.4%); type: functional; details: time 48.0 hrs, in the assay text read “for 24 hrs” for “for 45 mins”
Summary of the method: (§7)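 Compound at 100 µM, with ≤1% v/v DMSO, held 24 h at 37 °C in fresh serum or in serum heat-inactivated at 54 °C for 45 min. It was then added to 449-hGrx-roGFP2 T. brucei cultures at 10 or 1000 nM final. Viability after 24 h was read by PI flow cytometry as in the standard assay. Untreated serum-exposed controls were included; mean ± SD.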

[14] = tested on: Trypanosoma brucei brucei; assay: Induction of cell cycle arrest in bloodstream form Trypanosoma brucei brucei 427 assessed as accumulation at 1K+1N cells at 7 nM after 24 hrs by DAPI. staining based epifluorescence microscopic analysis (reference value: 80%); type: functional; summary of the method: as §4
[15] = tested on: Trypanosoma brucei brucei; assay: Induction of cell cycle arrest in bloodstream form Trypanosoma brucei brucei 427 assessed as accumulation at G0/G1 phase at 7 nM after 24 hrs by propidium iodide staining based flow cytometric analysis (reference value: 49%); type: functional
[16] = tested on: Trypanosoma brucei brucei; assay: Induction of cell cycle arrest in bloodstream form Trypanosoma brucei brucei 427 assessed as accumulation at G0/G1 phase at 14 nM after 24 hrs by propidium iodide staining based flow cytometric analysis (reference value: 49%); type: functional
[17] = tested on: Trypanosoma brucei brucei; assay: Induction of cell cycle arrest in bloodstream form Trypanosoma brucei brucei 427 assessed as accumulation at G2/M phase at 14 nM after 24 hrs by propidium iodide staining based flow cytometric analysis (reference value: 20%); type: functional
[18] = tested on: Trypanosoma brucei brucei; assay: as §6, with “10” for “1000”, “fresh” for “heat-inactivated”, “100” for “98.5”, “3.5%)” for “1.4%)”; type: functional; details: time 48.0 hrs, in the assay text read “for 24 hrs” for “for 45 mins”; summary of the method: as §7
[19] = tested on: Trypanosoma brucei brucei; assay: Antitrypanosomal activity against bloodstream form Trypanosoma brucei brucei 427 assessed as cell viability at 1000 nM after 24 hrs by propidium iodide staining based flow cytometric analysis (reference value: 100 +/- 10%); type: functional
[20] = tested on: Trypanosoma brucei brucei; assay: Induction of oxidative stress in bloodstream form Trypanosoma brucei brucei 427 up to 5 times EC50 concentration after 4 hrs by propidium iodide staining based flow cytometric analysis; type: functional
[21] = tested on: Trypanosoma brucei brucei; assay: as §6, with “10” for “1000”; type: functional; details: time 48.0 hrs, in the assay text read “for 24 hrs” for “for 45 mins”; summary of the method: as §7
[22] = tested on: Trypanosoma brucei brucei; assay: Induction of cell cycle arrest in bloodstream form Trypanosoma brucei brucei 427 assessed as accumulation at G2/M phase at 7 nM after 24 hrs by propidium iodide staining based flow cytometric analysis (reference value: 20%); type: functional
[23] = tested on: Trypanosoma brucei brucei; assay: Induction of membrane permeability in bloodstream form Trypanosoma brucei brucei 427 assessed as change in integrity at EC50 concentration after 4 hrs by propidium iodide staining based flow cytometric analysis
[24] = tested on: Trypanosoma brucei brucei; assay: Antitrypanosomal activity against bloodstream form Trypanosoma brucei brucei 427 assessed as cell viability at 10 nM after 24 hrs by propidium iodide staining based flow cytometric analysis (reference value: 100 +/- 10%); type: functional
[25] = tested on: Trypanosoma brucei brucei; assay: Induction of cell cycle arrest in bloodstream form Trypanosoma brucei brucei 427 assessed as accumulation at S phase at 7 nM after 24 hrs by propidium iodide staining based flow cytometric analysis (reference value: 31%); type: functional
[26] = tested on: Trypanosoma brucei brucei; assay: as §6, with “fresh” for “heat-inactivated”, “100” for “98.5”, “3.5%)” for “1.4%)”; type: functional; details: time 48.0 hrs, in the assay text read “for 24 hrs” for “for 45 mins”; summary of the method: as §7
DNA [27] = assay: Competitive binding affinity to Escherichia coli XL-1 pUC18 K-DNA at 20 uM after 120 mins by DAPI staining based spectrofluorimetric method relative to control; type: nucleic-acid assay; summary of the method: as §5

## CC(=O)Nc1nc(C(=O)Nc2cc(C(=O)Nc3nc(C(=O)O)c(C(C)C)s3)n(C)c2)c(C(C)C)s1
J774 [1]
  Activity: Nd(Insoluble)
[2]
  Activity: 113.1%
[3]
  Activity: inactive
J774 [4]
  Activity: Non-Toxic

## CCOC(=O)c1csc(NC(=O)c2cc([N+](=O)[O-])cn2C)n1
[2]
  Activity: 120.5%

## CC1CS(=O)(=O)CCN1/N=C/c1ccc([N+](=O)[O-])o1 (stereo not given) [NIFURTIMOX]
[5]
  EC50: 750 nM
[6]
  selectivity ratio: 10
[7]
  Ratio EC50: 20
[8]
  EC50: 10000 nM

## Cc1ccc(C(=O)Nc2ccc(S(=O)(=O)O)c3cc(S(=O)(=O)O)cc(S(=O)(=O)O)c23)cc1NC(=O)c1cccc(NC(=O)Nc2cccc(C(=O)Nc3cc(C(=O)Nc4ccc(S(=O)(=O)O)c5cc(S(=O)(=O)O)cc(S(=O)(=O)O)c45)ccc3C)c2)c1 [SURAMIN]
[8]
  EC50: 78 nM

## CCOC(=O)c1csc(NC(=O)c2csc(NC(=O)c3csc(NC(=O)OC(C)(C)C)n3)n2)n1
[5]
  EC50: 57 nM
[7]
  Ratio EC50: 5
J774 [9]
  EC50: 5000 nM

## CCOC(=O)c1csc(NC(=O)c2cc(NC(=O)c3csc(NC(=O)OC(C)(C)C)n3)cn2C)n1
[10]
  Activity: inactive
[11]
  Activity: 26%
DNA [12]
  Activity: inactive
[13]
  Activity: 17.5%
[14]
  Activity: 46%
[2]
  Activity: 0.06%
[15]
  Activity: 44%
[16]
  Activity: 6%
[17]
  Activity: 94%
[18]
  Activity: 84.2%
[6]
  selectivity ratio: 5560
[19]
  Activity: 10.7%
[8]
  EC50: 7.1 nM
[20]
  Activity: inactive
[21]
  Activity: 104.6%
[22]
  Activity: 22%
[23]
  Activity: inactive
[24]
  Activity: 54.1%
J774 [9]
  EC50: ≥ 40000 nM
[25]
  Activity: 34%
[26]
  Activity: 17.2%
DNA [27]
  Activity: 48%
